The results in this text go back to ChEMBL document CHEMBL3853360, “Combined Interactions with I1-, I2-Imidazoline Binding Sites and α2-Adrenoceptors To Manage Opioid Addiction” (ACS Med Chem Lett, 2016).

Test [1] can be described thus: Displacement of [3H]idazoxan from I2 receptor imidazoline binding site in rabbit kidney membranes after 45 mins by […]. It counts as cell membranes, Oryctolagus cuniculus, Membrane.
For the next test, the target named is Nischarin (Rattus norvegicus, UniProt Q4G017). Briefly: Displacement of [125I]-p-iodoclonidine from I1 receptor imidazoline binding site in Sprague-Dawley rat kidney cell membranes after 30 mins by liquid scintillation counting. The procedure, abridged:
(§1)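 Radioligand competition binding with pKi determined by displacement. I1 sites: [125I]-p-iodoclonidine on rat kidney membranes. I2 sites: [3H]-2-BFI on rat brain membranes. α2-ARs: [3H]-RX821002 on rat brain membranes.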

The target of test [2] is T1, Adrenergic receptor alpha-2 (Rattus norvegicus, UniProt P22086+P19328+P22909).
T1 sequence (P22086 whole entry): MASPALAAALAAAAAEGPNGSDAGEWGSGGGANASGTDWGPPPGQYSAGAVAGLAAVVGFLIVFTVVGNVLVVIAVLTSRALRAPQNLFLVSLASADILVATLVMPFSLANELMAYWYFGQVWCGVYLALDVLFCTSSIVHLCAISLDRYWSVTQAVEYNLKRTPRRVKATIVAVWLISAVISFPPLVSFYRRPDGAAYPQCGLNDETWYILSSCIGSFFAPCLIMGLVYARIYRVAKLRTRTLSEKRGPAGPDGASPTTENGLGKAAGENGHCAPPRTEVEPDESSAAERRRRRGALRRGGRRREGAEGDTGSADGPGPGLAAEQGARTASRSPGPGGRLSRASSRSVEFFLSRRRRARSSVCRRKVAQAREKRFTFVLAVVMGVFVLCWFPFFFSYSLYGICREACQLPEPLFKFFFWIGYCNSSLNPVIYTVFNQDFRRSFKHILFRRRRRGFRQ
T1 sequence (P19328 whole entry): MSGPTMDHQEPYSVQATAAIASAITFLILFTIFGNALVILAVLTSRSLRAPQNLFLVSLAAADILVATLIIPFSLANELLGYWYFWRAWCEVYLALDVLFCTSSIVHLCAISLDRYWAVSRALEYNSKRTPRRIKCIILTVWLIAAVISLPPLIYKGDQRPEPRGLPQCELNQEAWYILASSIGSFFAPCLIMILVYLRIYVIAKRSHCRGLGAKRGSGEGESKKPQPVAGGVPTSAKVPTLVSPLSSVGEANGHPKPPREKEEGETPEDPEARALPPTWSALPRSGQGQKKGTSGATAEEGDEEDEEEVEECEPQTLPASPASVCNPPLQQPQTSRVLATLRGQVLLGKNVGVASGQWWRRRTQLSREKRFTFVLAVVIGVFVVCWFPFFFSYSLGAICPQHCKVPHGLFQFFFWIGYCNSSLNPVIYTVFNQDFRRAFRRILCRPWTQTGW
T1 sequence (P22909 whole entry): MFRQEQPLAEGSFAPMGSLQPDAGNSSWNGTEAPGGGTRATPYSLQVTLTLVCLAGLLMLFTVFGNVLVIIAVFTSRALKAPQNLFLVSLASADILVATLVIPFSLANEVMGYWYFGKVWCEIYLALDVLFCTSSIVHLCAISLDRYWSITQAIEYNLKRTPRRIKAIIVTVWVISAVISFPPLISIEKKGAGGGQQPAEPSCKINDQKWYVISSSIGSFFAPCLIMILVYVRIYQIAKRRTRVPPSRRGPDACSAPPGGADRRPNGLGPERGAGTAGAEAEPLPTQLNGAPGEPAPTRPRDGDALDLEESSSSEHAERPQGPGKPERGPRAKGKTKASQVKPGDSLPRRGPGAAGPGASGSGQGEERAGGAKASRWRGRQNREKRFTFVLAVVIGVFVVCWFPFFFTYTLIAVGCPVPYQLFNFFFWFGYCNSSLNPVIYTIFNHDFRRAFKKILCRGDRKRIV
Briefly: Displacement of [3H]-RX 821002 from alpha2-AR in Sprague-Dawley rat brain membranes after 30 mins by liquid scintillation counting. It counts as cell membranes, Membrane. The procedure, abridged: as §1
Background: Loss of bound radioactivity is the signal in a displacement assay; it reports binding, not function.

Test [3] can be described thus: Displacement of [3H]-2-BFI from I2 receptor imidazoline binding site in Sprague-Dawley rat brain membranes after 30 mins by liquid scintillation counting. It counts as cell membranes, Membrane. In outline: as §1
For another test, the species on record is Homo sapiens. Briefly: Selectivity ratio of agonist activity at I1 receptor imidazoline binding site (unknown origin) to agonist activity at alpha2-AR (unknown origin).
In test [4] the target is T2, Alpha-2B adrenergic receptor (Homo sapiens) (UniProt P18089).
T2 sequence (whole entry): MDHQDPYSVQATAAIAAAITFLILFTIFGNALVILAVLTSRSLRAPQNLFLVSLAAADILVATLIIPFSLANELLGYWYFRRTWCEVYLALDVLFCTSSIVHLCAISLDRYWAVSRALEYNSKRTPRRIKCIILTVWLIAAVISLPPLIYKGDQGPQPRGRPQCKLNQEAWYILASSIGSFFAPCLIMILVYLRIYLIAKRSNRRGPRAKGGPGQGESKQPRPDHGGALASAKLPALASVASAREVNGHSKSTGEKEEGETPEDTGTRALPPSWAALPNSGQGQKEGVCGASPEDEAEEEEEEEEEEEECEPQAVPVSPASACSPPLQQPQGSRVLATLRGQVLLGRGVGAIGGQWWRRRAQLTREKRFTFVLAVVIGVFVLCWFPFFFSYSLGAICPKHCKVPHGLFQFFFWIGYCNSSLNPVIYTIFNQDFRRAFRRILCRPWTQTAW
Briefly: Agonist activity at human alpha2b-AR expressed in CHO cells assessed as rate of acidification after 240 mins by cytosensor microphysiometric analysis relative to (-)-noradrenaline. It is filed as cell-based. The procedure, abridged: (§2)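 Functional assay in CHO cells stably expressing a single human α2-AR subtype (α2A, α2B or α2C), read on a Cytosensor microphysiometer. Outputs are pEC50, intrinsic activity and, for antagonism, pKb. Intrinsic activity is expressed as a fraction of the full agonist (−)-noradrenaline, set at 1. Values are mean ± SEM of 3–5 separate experiments.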

For test [5], the target named is T3, Alpha-2B adrenergic receptor (Homo sapiens, UniProt P18089).
T3 sequence (P18089 whole entry): T2 sequence (whole entry)
Briefly: Agonist activity at human alpha2b-AR expressed in CHO cells assessed as rate of acidification after 240 mins by cytosensor microphysiometric analysis. It is filed as cell-based. The procedure, abridged: as §2

Test [6] deals with T4, Alpha-2C adrenergic receptor (Homo sapiens) (UniProt P18825).
T4 sequence (whole entry): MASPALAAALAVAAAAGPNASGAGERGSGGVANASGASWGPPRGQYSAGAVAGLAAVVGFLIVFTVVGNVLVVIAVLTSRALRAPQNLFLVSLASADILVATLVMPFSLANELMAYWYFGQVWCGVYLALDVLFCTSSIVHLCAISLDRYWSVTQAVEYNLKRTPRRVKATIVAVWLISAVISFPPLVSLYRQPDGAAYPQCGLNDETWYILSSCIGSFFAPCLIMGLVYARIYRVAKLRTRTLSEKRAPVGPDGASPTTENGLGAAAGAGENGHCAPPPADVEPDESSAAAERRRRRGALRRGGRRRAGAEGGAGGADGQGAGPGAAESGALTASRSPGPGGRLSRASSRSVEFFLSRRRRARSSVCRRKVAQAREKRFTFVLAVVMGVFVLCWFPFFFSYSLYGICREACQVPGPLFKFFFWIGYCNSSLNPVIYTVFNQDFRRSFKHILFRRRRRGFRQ
Briefly: Agonist activity at human alpha2c-AR expressed in CHO cells assessed as rate of acidification after 240 mins by cytosensor microphysiometric analysis relative to (-)-noradrenaline. It is filed as cell-based. The procedure, abridged:
as §2

For test [7], the target named is T5, Alpha-2A adrenergic receptor (Homo sapiens) (UniProt P08913).
T5 sequence (whole entry): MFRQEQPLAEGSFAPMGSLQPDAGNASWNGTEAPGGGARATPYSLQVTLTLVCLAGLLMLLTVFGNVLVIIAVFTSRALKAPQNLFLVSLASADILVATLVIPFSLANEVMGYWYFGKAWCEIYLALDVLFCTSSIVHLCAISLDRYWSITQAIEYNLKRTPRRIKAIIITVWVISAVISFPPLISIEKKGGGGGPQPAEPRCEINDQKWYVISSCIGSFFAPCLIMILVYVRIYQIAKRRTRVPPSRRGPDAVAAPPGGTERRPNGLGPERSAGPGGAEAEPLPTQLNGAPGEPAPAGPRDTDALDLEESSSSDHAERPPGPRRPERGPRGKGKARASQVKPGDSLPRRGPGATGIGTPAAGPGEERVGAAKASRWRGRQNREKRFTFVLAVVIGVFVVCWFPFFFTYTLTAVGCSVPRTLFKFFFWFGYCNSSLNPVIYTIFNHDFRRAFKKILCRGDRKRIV
Put plainly: Antagonist activity at human alpha2a-AR expressed in CHO cells assessed as inhibition of (-)-noradrenaline-induced acidification rate after 240 mins by cytosensor microphysiometric analysis. It is filed as cell-based. In outline: as §2

The target of test [8] is T6, Alpha-2C adrenergic receptor (Homo sapiens, UniProt P18825).
T6 sequence (P18825 whole entry): T4 sequence (whole entry)
Briefly: Agonist activity at human alpha2c-AR expressed in CHO cells assessed as rate of acidification after 240 mins by cytosensor microphysiometric analysis. It counts as cell-based. The procedure, abridged:
as §2

Test [9] deals with T7, Alpha-2A adrenergic receptor (Homo sapiens, UniProt P08913).
T7 sequence (P08913 whole entry): T5 sequence (whole entry)
Put plainly: Agonist activity at human alpha2a-AR expressed in CHO cells assessed as rate of acidification after 240 mins by cytosensor microphysiometric analysis. It is filed as cell-based. In outline:
as §2

Sequence of Nischarin (Q4G017 whole entry): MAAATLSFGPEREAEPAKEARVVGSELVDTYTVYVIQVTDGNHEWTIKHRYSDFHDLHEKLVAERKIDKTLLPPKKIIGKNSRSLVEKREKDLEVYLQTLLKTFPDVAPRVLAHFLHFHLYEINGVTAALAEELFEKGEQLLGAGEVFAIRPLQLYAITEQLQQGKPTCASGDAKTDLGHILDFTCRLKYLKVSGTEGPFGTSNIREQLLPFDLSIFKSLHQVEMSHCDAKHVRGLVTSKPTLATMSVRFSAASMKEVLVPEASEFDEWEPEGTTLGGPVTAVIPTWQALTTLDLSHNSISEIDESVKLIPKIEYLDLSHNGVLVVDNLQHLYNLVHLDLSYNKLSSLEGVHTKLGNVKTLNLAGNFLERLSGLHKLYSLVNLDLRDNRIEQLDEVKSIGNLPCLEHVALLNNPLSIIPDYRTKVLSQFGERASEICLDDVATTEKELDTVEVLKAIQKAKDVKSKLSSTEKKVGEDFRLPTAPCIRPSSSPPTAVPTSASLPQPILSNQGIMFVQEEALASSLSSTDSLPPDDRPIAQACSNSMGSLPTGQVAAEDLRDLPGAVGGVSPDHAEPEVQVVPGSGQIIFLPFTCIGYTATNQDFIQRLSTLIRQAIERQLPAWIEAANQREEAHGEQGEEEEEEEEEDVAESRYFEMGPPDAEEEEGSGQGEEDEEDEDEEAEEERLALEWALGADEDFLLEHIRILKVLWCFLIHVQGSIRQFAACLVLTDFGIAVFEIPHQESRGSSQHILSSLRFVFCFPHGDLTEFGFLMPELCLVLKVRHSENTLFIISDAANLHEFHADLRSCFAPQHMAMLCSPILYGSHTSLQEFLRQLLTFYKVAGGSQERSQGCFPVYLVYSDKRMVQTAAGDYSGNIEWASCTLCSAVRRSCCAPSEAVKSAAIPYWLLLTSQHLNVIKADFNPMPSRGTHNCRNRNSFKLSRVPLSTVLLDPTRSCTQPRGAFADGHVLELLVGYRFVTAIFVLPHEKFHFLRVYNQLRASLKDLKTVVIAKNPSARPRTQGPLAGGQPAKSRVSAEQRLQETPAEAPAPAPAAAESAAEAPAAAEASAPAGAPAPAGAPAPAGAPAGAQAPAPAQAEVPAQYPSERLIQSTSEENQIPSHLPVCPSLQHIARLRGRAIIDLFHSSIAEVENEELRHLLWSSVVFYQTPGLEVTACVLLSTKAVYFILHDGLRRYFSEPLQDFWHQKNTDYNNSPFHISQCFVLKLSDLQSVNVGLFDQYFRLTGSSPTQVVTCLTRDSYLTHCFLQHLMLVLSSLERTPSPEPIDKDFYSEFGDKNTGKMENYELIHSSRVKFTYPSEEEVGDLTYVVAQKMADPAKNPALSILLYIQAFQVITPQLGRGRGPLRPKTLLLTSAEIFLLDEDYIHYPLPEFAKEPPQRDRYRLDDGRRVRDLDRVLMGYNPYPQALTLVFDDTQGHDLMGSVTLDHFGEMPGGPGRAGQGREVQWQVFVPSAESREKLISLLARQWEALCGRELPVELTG

The pKi is the Ki on a negative log10 scale, so that one unit is a factor of ten. A lower pKi goes with a high Ki. Regarding `c1ccc(NCC2=NCCN2)cc1` [PHENAMAZOLINE], the pKi in test [1] was 7.48.
For orientation: Ki means a measure of affinity in units of concentration, obtained from inhibition or displacement. A low value points to higher affinity. `Clc1ccccc1/C=C/C1=NCCN1`: the Ki at Nischarin was 24 nM. The pKi in [2] is below 6; in test [3] it was 8.79.
`COc1nc(C)nc(Cl)c1NC1=NCCN1`: the Selectivity ratio in the test listed under Homo sapiens worked out at 40.
Usually EC50 stands for the concentration that produces a half-maximal response. A word on the pKb: it is the negative decadic logarithm of the Kb, by convention in mol/L. With `C=CCc1ccccc1NCC1=NCCN1`, the Intrinsic activity in [4] amounted to 0.5; in [6] it was 0.8. For the same compound, the EC50 was 2510 nM in [5] and 158 nM in test [8]. Also, on Nischarin, affinity was put at a Ki of 3.98 nM. In addition, the pKi came to 6.79 in test [2] and 7.85 in test [3]. For the same compound, in [7], the pKb worked out at 6.77.
As for `Clc1cccc(Cl)c1NC1=NCCN1`, the Selectivity ratio in the test listed under Homo sapiens was 4.
Turning to `C=CCc1ccccc1/C=C/C1=NCCN1`, the affinity on Nischarin, expressed as Ki, was 69.2 nM. The pKi in [2] is below 6; in test [3], 8.3.
For the compound `CCCc1ccccc1NCC1=NCCN1`, the figures for the Intrinsic activity in test [4] and in test [6] were 0.55 and 0.75, respectively. The EC50 is 4570 nM in [5] and 115 nM in [8]. The compound also showed a Ki on Nischarin of 8.32 nM. The pKi in test [2] turned out to be 6.75; in test [3] it was 7.29. Further, the pKb in [7] amounted to 6.71.
On to `C(=C\c1ccccc1-c1ccccc1)/C1=NCCN1`, for which, on Nischarin, the affinity, expressed as Ki, was 97.7 nM. The negative logarithm of the Ki (pKi) in [2] is given as below 6; in test [3] it was 8.08.
In the case of `c1ccc(-c2ccccc2NCC2=NCCN2)cc1`, the Intrinsic activity is 0.5 in test [4] and 0.8 in test [6]. Moreover, the EC50 in test [5] was 955 nM; in test [9], 63.1 nM; in test [8], 148 nM. At Nischarin, this compound had a Ki of 1.41 nM. The negative logarithm of the Ki (pKi) came to 6.75 in test [2] and 6.1 in [3].
Turning to `Clc1ccccc1NCC1=NCCN1`, the Intrinsic activity in test [4] stood at 0.45; in test [6], 0.85. Moreover, the results for the EC50 in [5] and in [8] were 776 nM and 224 nM, respectively. Also, the Ki at Nischarin was 7.59 nM. Further, the pKi was found to be 7.59 in test [2] and 7.9 in test [3]. In addition, the pKb in test [7] worked out at 7.12.
